In ChEMBL document CHEMBL1149659 (Bioorg Med Chem Lett, 2007):
pKd: −log10 of the molar value. In brackets after ≈: the same amount, converted by molar mass. Activity calls are given as the source filed them. The rule behind the calls is not given here.

Columns and labels:
3T3-L1 [1] = experiment: Inhibition of mouse 3T3-L1 cell differentiation at 2 uM
3T3-L1 (Mus musculus) = experiment: Inhibition of [1-14C]sodium acetate uptake in mouse 3T3-L1 cells at 2 uM
[2] = target: T1, Peroxisome proliferator-activated receptor gamma (Homo sapiens) (UniProt P37231); experiment: Activation of PPARgamma transcriptional activity in U20S cells at 0.01 to 1 uM; format: functional, cell-based; details: U2OS
T1 sequence (whole entry): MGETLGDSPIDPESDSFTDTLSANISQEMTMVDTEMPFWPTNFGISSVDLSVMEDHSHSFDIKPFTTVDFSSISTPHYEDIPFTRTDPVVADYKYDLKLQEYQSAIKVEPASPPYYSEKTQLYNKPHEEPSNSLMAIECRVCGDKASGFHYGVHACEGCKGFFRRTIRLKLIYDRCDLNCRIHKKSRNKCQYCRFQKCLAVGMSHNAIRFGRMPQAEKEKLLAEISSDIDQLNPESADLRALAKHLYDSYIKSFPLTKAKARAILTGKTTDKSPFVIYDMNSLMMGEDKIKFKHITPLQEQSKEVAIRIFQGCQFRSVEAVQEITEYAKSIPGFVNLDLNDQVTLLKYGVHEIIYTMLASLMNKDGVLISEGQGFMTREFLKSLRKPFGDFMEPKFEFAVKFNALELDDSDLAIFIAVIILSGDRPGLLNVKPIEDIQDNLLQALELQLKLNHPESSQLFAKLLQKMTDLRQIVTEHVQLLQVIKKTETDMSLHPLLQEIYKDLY
Outline: (§1)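 U2OS cells transfected with PPARγ expression plasmid, matching reporter plasmid and pCMV-β-galactosidase as internal control; reporter transcriptional activity measured with or without 1 μM pioglitazone stimulation; means of triplicate cultures.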

3T3-L1 [3] = experiment: Inhibition of mouse 3T3-L1 cell differentiation assessed as minimal effective concentration by oil-red O staining method
[4] = target: T1, Peroxisome proliferator-activated receptor gamma (Homo sapiens); experiment: Antagonist activity at pioglitazone-stimulated PPARgamma transcriptional activity in U2OS cells at 1 uM; format: functional, cell-based
Outline: as §1

[5] = target: T2, Peroxisome proliferator-activated receptor gamma (Homo sapiens, UniProt P37231); experiment: Binding affinity to PPARgamma
T2 sequence (P37231 whole entry): T1 sequence (whole entry)

3T3-L1 [6] = experiment: Stimulation of mouse 3T3-L1 cells differentiation at 2 to 4 uM in presence of guanosine; format: functional, cell-based
Outline: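 3T3-L1 cells with 50 μM guanosine added to suppress IMPDH-related effects; adipocyte differentiation stimulation examined at 2–4 μM.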

3T3-L1 [7] = experiment: Inhibition of mouse 3T3-L1 cell differentiation by oil-red O staining method; format: functional
Outline: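 Insulin-induced differentiation of 3T3-L1 pre-adipocytes into adipocytes; reduction in oil-red O stained cells judged under a microscope to give minimal inhibitory concentration.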

SMILES	Activity (3T3-L1 [1])	other results
COC(=O)CC/C(C)=C/Cc1c(O)c2c(c(C)c1OC(=O)c1ccncc1)COC2=O	inactive	inhibition (3T3-L1 (Mus musculus)): 3%
COc1c(C)c2c(c(O)c1C/C=C(\C)CCC(=O)O)C(=O)OC2 [MYCOPHENOLIC ACID]	Active	Activity [2]: Active; Activity (3T3-L1 [3]): 0.2 µM; Activity [4]: Active; pKd [5]: 3.96; Activity (3T3-L1 [6]): Active
COc1c(C)c2c(c(OC)c1C/C=C(\C)CCC(=O)O)C(=O)OC2	inactive	–
C/C=C/C1=CC(=O)[C@@H](O)[C@@H]1O [TERREIN]	–	MIC (3T3-L1 [7]): 81 µM (≈ 12.5 µg/mL)
COC(=O)CC/C(C)=C/Cc1c(O)c(C)c2c(c1OS(=O)(=O)c1ccc(C)cc1)C(=O)OC2	inactive	–
COCCOCOc1c(C/C=C(\C)CCC(=O)OC)c(OC(=O)c2ccncc2)c(C)c2c1C(=O)OC2	inactive	–
COc1c(C)c2c(c(OC(C)=O)c1C/C=C(\C)CCC(=O)O)C(=O)OC2	Active	Activity [4]: Active; inhibition (3T3-L1 (Mus musculus)): 86%
COC(=O)CC/C(C)=C/Cc1c(O)c2c(c(C)c1OC)COC2=O	Active	Activity [4]: Active
COC(=O)CC/C(C)=C/Cc1c(OC)c(C)c2c(c1OS(=O)(=O)c1ccc(C)cc1)C(=O)OC2	inactive	–
CCOC(=O)COc1c(C)c2c(c(O)c1C/C=C(\C)CCC(=O)OC)C(=O)OC2	inactive	inhibition (3T3-L1 (Mus musculus)): 0%
COCCOCOc1c(C/C=C(\C)CCC(=O)OC)c(OC(=O)c2cccnc2)c(C)c2c1C(=O)OC2	inactive	–
COC(=O)CC/C(C)=C/Cc1c(OC)c(C)c2c(c1OC)C(=O)OC2	inactive	–
COC(=O)CC/C(C)=C/Cc1c(O)c(C)c2c(c1O)C(=O)OC2	inactive	–
CCOC(=O)COc1c(C)c2c(c(OCOCCOC)c1C/C=C(\C)CCC(=O)OC)C(=O)OC2	inactive	–
COCCOCOc1c(C/C=C(\C)CCC(=O)OC)c(O)c(C)c2c1C(=O)OC2	inactive	inhibition (3T3-L1 (Mus musculus)): 10%
C/C(=C\Cc1c(O)c(C)c2c(c1O)C(=O)OC2)CCC(=O)O	inactive	–
COC(=O)CC/C(C)=C/Cc1c(O)c2c(c(C)c1OC(=O)c1cccnc1)COC2=O	inactive	–
